In ChEMBL document CHEMBL1126713, “Nonpeptide angiotensin II receptor antagonists. 1. Synthesis and in vitro structure-activity relationships of 4-[[[(1H-pyrrol-1-ylacetyl)amino]phenyl]methyl]imidazole derivatives as angiotensin II receptor antagonists” (J Med Chem, 1993):

Columns and labels:
[1] = molecular target: T1, Type-1 angiotensin II receptor B (Rattus norvegicus, UniProt P29089); test: Binding affinity against angiotensin II receptor type 1 (AT1) from rat liver.
T1 sequence (P29089 whole entry): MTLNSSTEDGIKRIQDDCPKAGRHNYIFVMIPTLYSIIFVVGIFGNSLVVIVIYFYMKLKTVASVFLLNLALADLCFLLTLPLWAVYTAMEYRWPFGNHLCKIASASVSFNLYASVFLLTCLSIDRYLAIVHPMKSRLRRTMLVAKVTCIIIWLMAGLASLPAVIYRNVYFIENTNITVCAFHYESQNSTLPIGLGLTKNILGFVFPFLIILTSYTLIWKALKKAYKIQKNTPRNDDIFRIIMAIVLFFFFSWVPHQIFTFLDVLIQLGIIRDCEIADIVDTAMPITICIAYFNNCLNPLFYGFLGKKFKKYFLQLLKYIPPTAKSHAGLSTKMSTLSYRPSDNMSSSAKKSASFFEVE
In short: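 Compounds were added from DMSO at 100× the final concentration. Samples were filtered on glass-fiber filters presoaked in Tris pH 7.7 with bacitracin and scintillation-counted. Nonspecific binding used 10 μM saralasin. IC50 came from nonlinear mass-action fits of five or six doses or more (mean ± SEM).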

[2] = molecular target: T2, Type-1 angiotensin II receptor B (Rattus norvegicus) (UniProt P29089); test: Binding affinity against angiotensin II (AT1 receptor) from rat liver expressed as % inhibition at 10 e -7 M
T2 sequence (whole entry): T1 sequence (P29089 whole entry)

[3] = species: Oryctolagus cuniculus; test: Inhibition of Angiotensin II induced contraction of isolated rabbit aortic rings; type: functional; settings: Aorta
In short: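 Thoracic aortic rings, 4–5 mm, from New Zealand White rabbits (3–4 kg) were held in PSS at 37 °C under 95% O2/5% CO2, with isometric force recorded. Rings were equilibrated 1.5 h, primed with 122 mM KCl and given two 10^-8 M AII control contractions. Compound in DMSO was incubated 10 min before the AII concentration–response was repeated. IC50 is the concentration halving AII contraction relative to the averaged controls.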

IC50 [1] [nM] | inhibition [2] [%] | IC50 [3] [nM] | Structure (SMILES)
10900 |  |  | CCCCc1nc(Cl)c(CO)n1Cc1ccc(NC(=O)C(=O)c2ccccc2)cc1
 | 33 |  | CCCCc1ncc(C(=O)OC)n1Cc1ccc(NC(=O)[C@H](Cc2ccccc2)n2cccc2C(=O)OC)cc1
340 |  |  | CCCCc1nc(-n2cccc2)c(C(=O)O)n1Cc1ccc(NC(=O)[C@H](Cc2ccccc2)n2cccc2C(=O)O)cc1
2600 |  |  | CCCCc1nc(Cl)c(CO)n1Cc1ccc(NC(=O)C(Cc2ccccc2)c2nn[nH]n2)cc1 (configuration not stated)
240 |  | 14000 | CCCCc1nc(Cl)c(CC(=O)O)n1Cc1ccc(NC(=O)[C@H](Cc2ccccc2)n2ccc(C(=O)OCC)c2)cc1
8370 |  |  | CCCCc1nc(Cl)c(CO)n1Cc1ccc(NC(=O)Cn2cccc2C(=O)OC)cc1
210 |  |  | CCCCc1nc(Cl)c(CO)n1Cc1ccc(NC(=O)[C@H](Cc2ccccc2)n2cccc2C(=O)OC)cc1
300 |  |  | CCCCc1nc(Cl)c(CO)n1Cc1ccc(-c2ccccc2C(=O)O)cc1
140 |  | 6400 | CCCCc1nc(Cl)c(CC(=O)O)n1Cc1ccc(NC(=O)[C@H](Cc2ccccc2)n2cccc2C)cc1
930 |  |  | CCCCc1nc2c(C)cccc2n1Cc1ccc(NC(=O)[C@H](Cc2ccccc2)n2cccc2C(=O)O)cc1
670 |  |  | CCCCc1nc(Cl)c(C(=O)O)n1Cc1ccc(NC(=O)[C@H](Cc2cccs2)n2cccc2)cc1
20 |  | 110 | CCCCc1ncc(C(=O)O)n1Cc1ccc(NC(=O)[C@H](Cc2ccccc2)n2cccc2C(=O)O)cc1
180 |  | 17000 | CCCCc1nc(Cl)c(CO)n1Cc1ccc(NC(=O)[C@H](Cc2ccccc2)n2cccc2C(=O)O)cc1
60 |  |  | CCc1nc2c(C)cc(C)nc2n1Cc1ccc(NC(=O)[C@H](Cc2ccccc2)n2cccc2C(=O)O)cc1
180 |  |  | CCCCc1nc(Cl)c(C(=O)O)n1Cc1ccc(NC(=O)[C@H](Cc2cccs2)n2cccc2C(=O)O)cc1
500 |  |  | CCCCc1nc(Cl)c(CC(=O)OC)n1Cc1ccc(NC(=O)[C@H](Cc2ccccc2)n2cccc2C(=O)OC)cc1
2600 |  |  | CCCCc1nc(Cl)c(CO)n1Cc1ccc(NC(=O)C(C#N)Cc2ccccc2)cc1 (configuration not stated)
24 |  |  | CCCCc1nc(Cl)c(CC(=O)O)n1Cc1ccc(NC(=O)[C@H](Cc2cccs2)n2cccc2C(=O)O)cc1
 | 7.8 |  | CCCCc1nc(Cl)c(CC(=O)O)n1Cc1ccc(NC(=O)CCc2ccccc2)cc1
80 |  | 550 | CCCCc1nc(Cl)c(C(=O)O)n1Cc1ccc(NC(=O)[C@H](Cc2ccccc2)n2cccc2C(=O)O)cc1

The next lines start with the compound.

Structure (SMILES) | IC50 [1] [nM] | inhibition [2] [%] | IC50 [3] [nM]
CCCCc1nc(Cl)c(CC(=O)O)n1Cc1ccc(NC(=O)[C@H](Cc2ccccc2)n2cc(C#N)c3ccccc32)cc1 | 1290 |  | 
CCCCc1nc(Cl)c(CO)n1Cc1ccc(NC(=O)[C@H](Cc2ccccc2)n2cccc2)cc1 |  | 8.1 | 
CCCCc1nc(Cl)c(CC(=O)OC)n1Cc1ccc(NC(=O)[C@H](Cc2ccccc2)n2ccc(C(=O)OCC)c2C)cc1 | 1470 |  | 
CCCCc1nc(Cl)c(C(=O)OC)n1Cc1ccc(NC(=O)[C@H](Cc2cccs2)n2cccc2)cc1 |  | 2.5 | 
CCCCc1nc(Cl)c(CO)n1Cc1ccc(NC(=O)[C@H](CCCC)n2cccc2C(=O)OC)cc1 | 590 |  | 
CCCCc1nc(Cl)c(C(=O)O)n1Cc1ccc(-c2ccccc2C(=O)O)cc1 | 92 |  | 
CCCCc1nc(Cl)c(C(=O)OC)n1Cc1ccc(NC(=O)[C@H](Cc2cccs2)n2cccc2C(=O)OC)cc1 |  | 11 | 
CCCCc1nc(Cl)c(CCC(=O)O)n1Cc1ccc(NC(=O)[C@H](Cc2ccccc2)n2cccc2C(=O)O)cc1 | 22 |  | 220
CCCCc1nc(Cl)c(C(=O)OC)n1Cc1ccc(NC(=O)[C@H](Cc2ccccc2)n2cccc2C(=O)OC)cc1 |  | 15 | 
CCCCc1nc(Cl)c(CC(=O)O)n1Cc1ccc(NC(=O)[C@H](Cc2ccccc2)n2ccc(C(=O)OCC)c2C)cc1 | 140 |  | 
CCCCc1nc(Cl)c(CO)n1Cc1ccc(NC(=O)[C@H](c2ccccc2)n2cccc2C(=O)OC)cc1 | 1120 |  | 
CCCCc1nc(Cl)c(CC(=O)OC)n1Cc1ccc(NC(=O)[C@H](Cc2ccccc2)n2ccc(C(=O)OCC)c2)cc1 |  | 7.2 | 
CCCCc1nc(Cl)c(CC(=O)O)n1Cc1ccc(NC(=O)[C@H](Cc2ccccc2)n2c(C)ccc2C)cc1 | 370 |  | 
CCc1nc2c(C)cc(C)nc2n1Cc1ccc(NC(=O)[C@H](Cc2ccccc2)n2cccc2C(=O)OC)cc1 | 330 |  | 
CCCCc1nc(Cl)c(CC(=O)O)n1Cc1ccc(NC(=O)[C@H](Cc2ccccc2)n2cccc2C(=O)O)cc1 |  |  | 520
CCCCc1nc(Cl)c(CCC(=O)OC)n1Cc1ccc(NC(=O)[C@H](Cc2ccccc2)n2cccc2C(=O)OC)cc1 | 210 |  | 
CCCCc1nc(Cl)c(CC(=O)OC)n1Cc1ccc(NC(=O)[C@H](Cc2ccccc2)n2cccc2C)cc1 |  | 14.8 | 
CCCCc1nc(Cl)c(CC(=O)OC)n1Cc1ccc(NC(=O)[C@H](Cc2cccs2)n2cccc2C(=O)OC)cc1 | 800 |  | 
CCCCc1nc(Cl)c(CC(=O)O)n1Cc1ccc(NC(=O)[C@H](Cc2ccccc2)n2cccc2)cc1 | 210 |  | 6300
CCCCc1nc(-n2cccc2)c(C(=O)OCC)n1Cc1ccc(NC(=O)[C@H](Cc2ccccc2)n2cccc2C(=O)O)cc1 | 2500 |  | 
